# Key:
# Rattus norvegicus [1] = assay: Antiinflammatory activity in po dosed rat assessed as inhibition of carrageenan-induced paw edema; format: functional; details: for ED50: Rattus norvegicus, po, read-out: ID50 (the source's name)
# How it was run: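 Carrageenan paw edema (Winter method) in male rats, seven animals per dose. Drug given orally as a suspension in 0.5% CMC at three or more dose levels within 0.1–18 mg/kg.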
# Rattus norvegicus [2] = assay: Analgesic activity in carrageenan-treated po dosed rat assessed as concentration required to double pain index of control; format: functional
# How it was run: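 Randall–Selitto paw-pressure test in male rats after carrageenan injection, seven animals per dose level. Pain index = pain threshold after carrageenan / threshold before carrageenan. AID2.0 is the dose doubling the control group's pain index. It and its 95% fiducial limits come from a least-squares regression line, with limits by Fieller's equation.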
# Mus musculus = assay: Analgesic activity in po dosed mouse assessed as inhibition of acetic acid-induced writhing; format: functional
# How it was run: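 Acetic acid writhing test (Koster method) in male mice, ten animals per dose level.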
# Rattus norvegicus [3] = assay: Antiinflammatory activity in Wistar albino rat assessed as inhibition of adjuvant-induced arthritis at 0.25 mg/kg, po administered for 14 days prior to adjuvant challenge relative to control; format: functional
# How it was run: (§1)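 Adjuvant arthritis in female rats, ten animals per dose. Oral treatment given either prophylactically or therapeutically at the stated doses. Percent inhibition reported as mean ± SE.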
# Rattus norvegicus [4] = assay: Antiinflammatory activity in Wistar albino rat assessed as inhibition of adjuvant-induced arthritis at 0.25 mg/kg, po administered for 14 days followed by adjuvant challenge relative to control; format: functional; details: 336 h; how it was run: as §1
# [5] = Toxicity in po dosed rat assessed as induction of gastric lesion; format: organism-based, Stomach; details: in vivo, read-out: UD50 (the source's name)
# How it was run: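 Gastric lesions scored by the Jahn and Adrian method in male rats, ten animals per dose level, after oral dosing. UD50 and 95% fiducial limits by the Litchfield–Wilcoxon method.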
# [6] = Acute toxicity in po dosed rat after 7 days; details: in vivo
# Rattus norvegicus [7] = assay: Antiinflammatory activity in rat with acute phase of inflammation assessed as inhibition of adjuvant-carrageenan-induced paw edema at 2 mg/kg, po relative to control; format: functional
# How it was run: (§2)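 Adjuvant-carrageenan-induced inflammation in female rats, ten animals per dose. Oral dosing at 1 or 2 mg/kg. Edema inhibition scored separately for the acute and prolonged phases, given as % inhibition (mean ± SE).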
# Rattus norvegicus [8] = assay: Antiinflammatory activity in rat with prolonged phase of inflammation assessed as inhibition of adjuvant-carrageenan-induced paw edema at 2 mg/kg, po relative to control; format: functional; how it was run: as §2
# Rattus norvegicus [9] = assay: Antiinflammatory activity in rat with prolonged phase of inflammation assessed as inhibition of adjuvant-carrageenan-induced paw edema at 1 mg/kg, po relative to control; format: functional; how it was run: as §2
# Rattus norvegicus [10] = assay: Antiinflammatory activity in rat with acute phase of inflammation assessed as inhibition of adjuvant-carrageenan-induced paw edema at 1 mg/kg, po relative to control; format: functional; how it was run: as §2
# Rattus norvegicus [11] = assay: Potency index, ratio of phenylbutazone ID50 to compound ID50 for antiinflammatory activity in po dosed rat assessed as inhibition of carrageenan-induced paw edema; format: functional
# How it was run: (§3)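 The ratio uses oral carrageenan paw-edema ID50 values from male rats, seven animals per dose, with drugs suspended in 0.5% CMC. Each ID50 comes from a least-squares dose–response regression. The index is reference ID50 divided by test ID50 on a weight basis.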
# Rattus norvegicus [12] = assay: Potency index, ratio of ketoprofen ID50 to compound ID50 for antiinflammatory activity in po dosed rat assessed as inhibition of carrageenan-induced paw edema; format: functional; how it was run: as §3
# Rattus norvegicus [13] = assay: Potency index, ratio of indomethacin ID50 to compound ID50 for antiinflammatory activity in po dosed rat assessed as inhibition of carrageenan-induced paw edema; format: functional; how it was run: as §3
# Rattus norvegicus [14] = assay: Antiinflammatory activity in Wistar albino rat assessed as inhibition of adjuvant-induced arthritis at 0.5 mg/kg, po administered for 14 days prior to adjuvant challenge relative to control; format: functional; how it was run: as §1
# Rattus norvegicus [15] = assay: Antiinflammatory activity in Wistar albino rat assessed as inhibition of adjuvant-induced arthritis at 0.5 mg/kg, po administered for 14 days followed by adjuvant challenge relative to control; format: functional; details: 336 h; how it was run: as §1
# Rattus norvegicus [16] = assay: Antiinflammatory activity in Wistar albino rat assessed as inhibition of adjuvant-induced arthritis at 10 mg/kg, po administered for 14 days followed by adjuvant challenge relative to control; format: functional; details: 336 h; how it was run: as §1
# Rattus norvegicus [17] = assay: Antiinflammatory activity in Wistar albino rat assessed as inhibition of adjuvant-induced arthritis at 10 mg/kg, po administered for 14 days prior to adjuvant challenge relative to control; format: functional; how it was run: as §1
# Rattus norvegicus [18] = assay: Antiinflammatory activity in Wistar albino rat assessed as inhibition of adjuvant-induced arthritis at 1 mg/kg, po administered for 14 days followed by adjuvant challenge relative to control; format: functional; details: 336 h; how it was run: as §1
# Rattus norvegicus [19] = assay: Antiinflammatory activity in Wistar albino rat assessed as inhibition of adjuvant-induced arthritis at 2 mg/kg, po administered for 14 days prior to adjuvant challenge relative to control; format: functional; how it was run: as §1
# Rattus norvegicus [20] = assay: Antiinflammatory activity in Wistar albino rat assessed as inhibition of adjuvant-induced arthritis at 30 mg/kg, po administered for 14 days followed by adjuvant challenge relative to control; format: functional; details: 336 h; how it was run: as §1
# Rattus norvegicus [21] = assay: Antiinflammatory activity in Wistar albino rat assessed as inhibition of adjuvant-induced arthritis at 30 mg/kg, po administered for 14 days prior to adjuvant challenge relative to control; format: functional; how it was run: as §1
structure (smiles),measurement,setting,value
O=C(O)Cc1cccc2c1C(=O)c1ccccc1CO2,ED50,Rattus norvegicus [1],> 18 mg/kg
COC(=O)Cc1ccc2c(c1)C(=O)c1ccccc1CO2,ED50,Rattus norvegicus [1],15.2 mg/kg
CCOC(=O)Cc1ccc2c(c1)C(=O)c1ccccc1CO2,ED50,Rattus norvegicus [1],17.8 mg/kg
O=C(O)Cc1cc2c(c([N+](=O)[O-])c1)OCc1ccccc1C2=O,ED50,Rattus norvegicus [1],> 18 mg/kg
O=C(O)Cc1ccc2c(c1)C(=O)c1ccc(Cl)cc1CO2,ID30,Rattus norvegicus [1],3 mg/kg
same,ED50,Rattus norvegicus [1],41.6 mg/kg
COc1ccc2c(c1)COc1ccc(CC(=O)O)cc1C2=O,ED50,Rattus norvegicus [1],> 18 mg/kg
O=C(O)Cc1ccc2c(c1)C(=O)c1cc(Cl)ccc1CO2,ID30,Rattus norvegicus [1],> 18 mg/kg
same,ED50,Rattus norvegicus [1],> 18 mg/kg
CC(C(=O)[O-])c1ccc2c(c1)C(=O)c1ccccc1CO2.CC(C(=O)[O-])c1ccc2c(c1)C(=O)c1ccccc1CO2.[Ca+2] (configuration not stated),ED50,Rattus norvegicus [1],3.5 mg/kg
CC(C(=O)O)c1ccc2c(c1)C(=O)c1ccc(Cl)cc1CO2 (configuration not stated),ED50,Rattus norvegicus [1],7.6 mg/kg
CCOC(=O)Cc1ccc2c(c1)OCc1ccccc1C2=O,ED50,Rattus norvegicus [1],8.6 mg/kg
O=C(O)Cc1ccc2c(c1)OCc1cc(Cl)ccc1C2=O,ED50,Rattus norvegicus [1],7.6 mg/kg
O=C(O)Cc1ccc2c(c1)OCc1cc(F)ccc1C2=O,ED50,Rattus norvegicus [1],> 9 mg/kg
O=C(O)Cc1ccc2c(c1)OCc1cc(I)ccc1C2=O,ED50,Rattus norvegicus [1],6.7 mg/kg
COc1ccc2c(c1)COc1cc(CC(=O)O)ccc1C2=O,ED50,Rattus norvegicus [1],> 9 mg/kg
Cc1ccc2c(c1)COc1cc(CC(=O)O)ccc1C2=O,ED50,Rattus norvegicus [1],6.6 mg/kg
O=C(O)Cc1ccc2c(c1)OCc1cc(C(F)(F)F)ccc1C2=O,ED50,Rattus norvegicus [1],> 9 mg/kg
CC(C(=O)O)c1ccc2c(c1)OCc1cc(Cl)ccc1C2=O (configuration not stated),ED50,Rattus norvegicus [1],1.4 mg/kg
same,AID2.0 (dose doubling pain index),Rattus norvegicus [2],0.28 mg/kg
same,ED50,Mus musculus,36 mg/kg
same,inhibition in vivo at 0.25 mg/kg,Rattus norvegicus [3],50%
same,inhibition in vivo at 0.25 mg/kg,Rattus norvegicus [4],26%
same,TD50,[5],32.3 mg/kg
same,LD50 at 168 h,[6],12.1 mg/kg
CC(C(=O)O)c1ccc2c(c1)OCc1cc(F)ccc1C2=O (configuration not stated),ED50,Rattus norvegicus [1],4 mg/kg
CC(C(=O)O)c1ccc2c(c1)OCc1cc(I)ccc1C2=O (configuration not stated),ED50,Rattus norvegicus [1],4.8 mg/kg
CC(C(=O)O)c1ccc2c(c1)OCc1cc(C(F)(F)F)ccc1C2=O (configuration not stated),ED50,Rattus norvegicus [1],> 9 mg/kg
CC(C(=O)O)c1ccc2c(c1)OCc1ccc(Cl)cc1C2=O (configuration not stated),ED50,Rattus norvegicus [1],11.9 mg/kg
CC(C(=O)O)c1ccc2c(c1)C(=O)c1ccccc1CO2 (racemic),ID50,Rattus norvegicus [1],2.6 mg/kg
same,inhibition in vivo at 2 mg/kg,Rattus norvegicus [7],57%
same,inhibition in vivo at 2 mg/kg,Rattus norvegicus [8],82%
same,AID2.0 (dose doubling pain index),Rattus norvegicus [2],0.4 mg/kg
same,ED50,Mus musculus,14 mg/kg
same,inhibition in vivo at 0.25 mg/kg,Rattus norvegicus [3],36%
same,inhibition in vivo at 0.25 mg/kg,Rattus norvegicus [4],12%
same,TD50,[5],14.1 mg/kg
CC(C(=O)O)c1ccc2c(c1)OCc1ccccc1C2=O (racemic),ID50,Rattus norvegicus [1],0.76 mg/kg
same,inhibition in vivo at 1 mg/kg,Rattus norvegicus [9],110%
same,AID2.0 (dose doubling pain index),Rattus norvegicus [2],0.18 mg/kg
same,ED50,Mus musculus,11 mg/kg
same,inhibition in vivo at 0.25 mg/kg,Rattus norvegicus [3],55%
same,inhibition in vivo at 0.25 mg/kg,Rattus norvegicus [4],30%
same,TD50,[5],11.4 mg/kg
same,inhibition in vivo at 1 mg/kg,Rattus norvegicus [10],59%
same,LD50 at 168 h,[6],34.2 mg/kg
CC(C(=O)O)c1ccc2c(c1)C(=O)c1ccccc1CO2 (stereo in doubt; 10),ID50,Rattus norvegicus [1],1.3 mg/kg
CC(C(=O)O)c1ccc2c(c1)C(=O)c1ccccc1CO2 (stereo in doubt; 11),ID50,Rattus norvegicus [1],7.5 mg/kg
CC(C(=O)O)c1ccc2c(c1)OCc1ccccc1C2=O (stereo in doubt; 23),ED50,Rattus norvegicus [1],0.43 mg/kg
same,Ratio,Rattus norvegicus [11],165.4
same,Ratio,Rattus norvegicus [12],32.3
same,Ratio,Rattus norvegicus [13],15.4
CC(C(=O)O)c1ccc2c(c1)OCc1ccccc1C2=O (stereo in doubt; 24),ID50,Rattus norvegicus [1],0.67 mg/kg
COc1ccc2c(c1)c(CC(=O)O)c(C)n2C(=O)c1ccc(Cl)cc1 [INDOMETHACIN],ED50,Rattus norvegicus [1],8.4 mg/kg
same,inhibition in vivo at 2 mg/kg,Rattus norvegicus [7],48%
same,inhibition in vivo at 2 mg/kg,Rattus norvegicus [8],85%
same,AID2.0 (dose doubling pain index),Rattus norvegicus [2],1.53 mg/kg
same,ED50,Mus musculus,10 mg/kg
same,inhibition in vivo at 0.5 mg/kg,Rattus norvegicus [14],48%
same,TD50,[5],6.6 mg/kg
same,inhibition in vivo at 0.5 mg/kg,Rattus norvegicus [15],26%
same,LD50 at 168 h,[6],18.9 mg/kg
O=C(O)Cc1ccc2c(c1)C(=O)c1ccccc1CO2 [ISOXEPAC],ED50,Rattus norvegicus [1],14.3 mg/kg
same,inhibition in vivo at 2 mg/kg,Rattus norvegicus [7],28%
same,inhibition in vivo at 10 mg/kg,Rattus norvegicus [16],56%
same,inhibition in vivo at 2 mg/kg,Rattus norvegicus [8],55%
same,AID2.0 (dose doubling pain index),Rattus norvegicus [2],3.18 mg/kg
same,inhibition in vivo at 10 mg/kg,Rattus norvegicus [17],77%
same,ED50,Mus musculus,95 mg/kg
same,TD50,[5],63 mg/kg
same,LD50 at 168 h,[6],199 mg/kg
CC(C(=O)O)c1cccc(C(=O)c2ccccc2)c1 (configuration not stated) [KETOPROFEN],ED50,Rattus norvegicus [1],12.5 mg/kg
same,inhibition in vivo at 1 mg/kg,Rattus norvegicus [18],42%
same,AID2.0 (dose doubling pain index),Rattus norvegicus [2],1.61 mg/kg
same,ED50,Mus musculus,71 mg/kg
same,inhibition in vivo at 2 mg/kg,Rattus norvegicus [19],84%
same,TD50,[5],6.8 mg/kg
O=C(O)Cc1ccc2c(c1)OCc1ccccc1C2=O [OXEPINAC],ED50,Rattus norvegicus [1],3.7 mg/kg
same,inhibition in vivo at 2 mg/kg,Rattus norvegicus [7],45%
same,inhibition in vivo at 2 mg/kg,Rattus norvegicus [8],89%
same,AID2.0 (dose doubling pain index),Rattus norvegicus [2],0.44 mg/kg
same,ED50,Mus musculus,58 mg/kg
same,inhibition in vivo at 0.5 mg/kg,Rattus norvegicus [14],55%
same,TD50,[5],79.9 mg/kg
same,inhibition in vivo at 0.5 mg/kg,Rattus norvegicus [15],31%
same,LD50 at 168 h,[6],110 mg/kg
CCCCC1C(=O)N(c2ccccc2)N(c2ccccc2)C1=O [PHENYLBUTAZONE],ED50,Rattus norvegicus [1],77.7 mg/kg
same,AID2.0 (dose doubling pain index),Rattus norvegicus [2],17.22 mg/kg
same,ED50,Mus musculus,> 400 mg/kg
same,inhibition in vivo at 30 mg/kg,Rattus norvegicus [20],58%
same,TD50,[5],96 mg/kg
same,inhibition in vivo at 30 mg/kg,Rattus norvegicus [21],71%

# Source: ChEMBL document CHEMBL3272217, “6,11-Dihydro-11-oxodibenz [b,e] oxepinacetic acids with potent antiinflammatory activity” (J Med Chem, 1976)
